# ChEMBL document CHEMBL4477162, “Galanthamine, Plicamine, and Secoplicamine Alkaloids from Zephyranthes candida and Their Anti-acetylcholinesterase and Anti-inflammatory Activities” (J Nat Prod, 2016)
# Calls of active or inactive are those of the source. The calls are words filed in the database; no cut-off is given here.
# Assays:
# RAW264.7 [1] = assay: Antiinflammatory activity in mouse RAW264.7 cells assessed as inhibition of LPS-induced NO production at 200 uM after 24 hrs by Griess assay; type: functional, cell-based
# Acetylcholinesterase = Acetylcholinesterase (Electrophorus electricus, UniProt O42275); assay: Inhibition of electric eel AChE using acetylthiocholine iodide as substrate measured every 13 secs by Ellman's method
# Acetylcholinesterase, sequence (O42275 whole entry): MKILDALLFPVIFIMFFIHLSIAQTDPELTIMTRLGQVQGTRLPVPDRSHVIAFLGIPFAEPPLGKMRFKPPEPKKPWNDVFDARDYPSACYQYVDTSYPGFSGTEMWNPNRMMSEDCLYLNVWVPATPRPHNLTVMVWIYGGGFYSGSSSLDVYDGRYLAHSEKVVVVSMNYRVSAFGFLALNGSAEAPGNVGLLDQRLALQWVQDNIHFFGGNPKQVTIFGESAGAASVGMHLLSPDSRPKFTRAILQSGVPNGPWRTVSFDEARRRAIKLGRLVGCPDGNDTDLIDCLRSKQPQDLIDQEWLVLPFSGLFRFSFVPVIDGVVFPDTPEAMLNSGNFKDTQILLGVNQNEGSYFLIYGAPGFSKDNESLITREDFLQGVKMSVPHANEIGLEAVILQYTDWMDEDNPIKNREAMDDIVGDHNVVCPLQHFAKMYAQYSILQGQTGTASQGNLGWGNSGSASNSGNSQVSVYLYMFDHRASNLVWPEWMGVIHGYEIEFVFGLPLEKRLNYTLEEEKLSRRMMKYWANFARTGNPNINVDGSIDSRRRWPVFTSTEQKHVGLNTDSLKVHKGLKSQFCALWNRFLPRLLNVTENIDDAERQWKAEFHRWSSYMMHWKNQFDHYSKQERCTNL
# RAW264.7 [2] = assay: Antiinflammatory activity in mouse RAW264.7 cells assessed as inhibition of LPS-induced NO production after 24 hrs by Griess assay; type: functional, cell-based; conditions: RAW264.7, 24 h
# Outline: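 LPS-stimulated RAW 264.7 mouse macrophages; compound inhibition of NO production measured, with dexamethasone as positive control. The protocol follows a previously described method.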
# RAW264.7 [3] = assay: Cytotoxicity against mouse RAW264.7 cells at 200 uM; type: cell-based; conditions: raw264.7, 200 µM
SMILES,inhibition (RAW264.7 [1]),also measured
CN1CC[C@@]23CC[C@H](O)C[C@@H]2Oc2c(O)ccc(c23)C1,inactive,
COc1ccc2c3c1O[C@H]1C[C@@H](O)C=C[C@@]31[C@@H](O)CN(C)C2,inactive,
CO[C@@H]1C=C[C@@]23c4cc5c(cc4CN(C)[C@@H]2C(=O)N(C)[C@H]3C1)OCO5,inactive,
CO[C@@H]1C=C[C@@]23c4cc5c(cc4C=N[C@@H]2C(=O)N(C)[C@H]3C1)OCO5,inactive,
CN1Cc2ccc(O)c3c2[C@@]2(CC[C@H](O)C[C@@H]2O3)[C@@H](O)C1,inactive,
CC[C@H](C)CN1Cc2cc3c(cc2[C@@]24C=C[C@@H](OC)C[C@@H]2N(C)C(=O)[C@@H]14)OCO3,inactive,
CN1CC[C@@]23C=C[C@H](O)C[C@@H]2Oc2c(O)ccc(c23)C1,inactive,
CCCCCCN1Cc2cc3c(cc2[C@@]24C=C[C@@H](OC)C[C@@H]2N(C)C(=O)[C@@H]14)OCO3,inactive,
CN1Cc2ccc(O)c3c2[C@@]2(C=C[C@H](O)C[C@@H]2O3)[C@@H](O)C1,inactive,IC50 (Acetylcholinesterase): 169 µM
CO[C@@H]1C=C[C@@]23c4cc5c(cc4CN(CCCC(=O)O)[C@@H]2C(=O)N(C)[C@H]3C1)OCO5,,IC50 (RAW264.7 [2]): 18.8 µM; Activity (RAW264.7 [3]): Non-Toxic
CO[C@@H]1C=C[C@@]23c4cc5c(cc4CN(CCC(C)C)[C@@H]2C(=O)N(C)[C@H]3C1)OCO5,inactive,
CO[C@@H]1C=C[C@@]2(C(=O)N(CCC(C)C)Cc3cc4c(cc32)OCO4)[C@@H](N(C)C=O)C1,,IC50 (RAW264.7 [2]): 23.6 µM; Activity (RAW264.7 [3]): Non-Toxic
COc1ccc2c3c1O[C@H]1C[C@@H](O)C=C[C@@]31[C@@H](O)C[N+](C)([O-])C2 (stereo partly drawn),inactive,
CO[C@@H]1C=C[C@@]23c4cc5c(cc4CN(CCc4ccccc4)[C@@H]2C(=O)N(C)[C@H]3C1)OCO5,,IC50 (RAW264.7 [2]): 10.2 µM; Activity (RAW264.7 [3]): Non-Toxic
CO[C@@H]1C=C[C@@]23c4cc5c(cc4C[N+]([O-])(CCC(C)C)[C@@H]2C(=O)N(C)[C@H]3C1)OCO5 (stereo partly drawn),inactive,IC50 (Acetylcholinesterase): 57.3 µM
COc1ccc2c3c1O[C@H]1C[C@@H](O)CC[C@@]31[C@@H](O)C[N+](C)([O-])C2 (stereo partly drawn),inactive,
COc1ccc2c3c1O[C@H]1C[C@@H](O)CC[C@@]31CCN(C)C2,inactive,
COc1ccc2c3c1O[C@H]1C[C@@H](O)C=C[C@@]31CCN(C)C2,inactive,
CO[C@@H]1C=C[C@@]23c4cc5c(cc4CN(CCc4ccc(O)cc4)[C@@H]2C(=O)N(C)[C@H]3C1)OCO5,inactive,
CO[C@@H]1C=C[C@@]23c4cc5c(cc4CN(CCc4c[nH]c6ccccc46)[C@@H]2C(=O)N(C)[C@H]3C1)OCO5,,IC50 (Acetylcholinesterase): 111 µM; IC50 (RAW264.7 [2]): 18 µM; Activity (RAW264.7 [3]): Non-Toxic
COc1ccc2c3c1O[C@H]1C[C@@H](O)CC[C@@]31[C@@H](O)CN(C)C2,inactive,
CO[C@@H]1C=C[C@@]23c4cc5c(cc4C[N+]([O-])(CCc4ccc(O)cc4)[C@@H]2C(=O)N(C)[C@H]3C1)OCO5 (stereo partly drawn),,IC50 (Acetylcholinesterase): 75.3 µM; IC50 (RAW264.7 [2]): 7.5 µM; Activity (RAW264.7 [3]): Non-Toxic
CO[C@@H]1C=C[C@@]2(C(=O)N(C)Cc3cc4c(cc32)OCO4)[C@@H](N(C)C=O)C1,inactive,
COc1ccc2c3c1O[C@H]1[C@@H](O)[C@@H](O)C=C[C@@]31[C@@H](O)CN(C)C2,inactive,
